Activity calls are given as the source filed them. The calls are words filed in the database; no cut-off is given here.
Tests used:
[1] = target: Transient receptor potential cation channel subfamily V member 1 (Homo sapiens) (UniProt Q8NER1); test: Binding affinity to TRPV1 receptor at 20 uM by radioligand displacement assay
[2] = target: Cannabinoid receptor 2 (Homo sapiens) (UniProt P34972); test: Binding affinity to CB2 receptor at 20 uM by radioligand displacement assay
[3] = tested on: HL-60; test: Cytotoxicity against human HL60 cells assessed as cell viability after 24 hrs by tryptan blue staining-based cell counting; format: functional; conditions: HL-60, 24 h
How it was run: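 HL-60 promyelocytic leukemia cells (ATCC) kept in RPMI 1640 with 10% heat-inactivated FBS, 1% L-glutamine, 1% penicillin/streptomycin, 37 C, 5% CO2. Seeded at 0.1 × 10^6 cells/mL, grown 24 h, then exposed 24 h to compounds or 0.3% DMSO solvent. Suspension cells stained with 0.4% trypan blue and counted on a viability analyzer; IC50 from three independent experiments.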

[4] = Cytotoxicity against human HeLaS3 cells assessed as cell viability after 24 hrs by tryptan blue staining-based cell counting; format: functional; conditions: HeLa S3, 24 h
How it was run: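 HeLa-S3 cervix carcinoma cells (ATCC) grown in RPMI 1640 with 10% heat-inactivated FBS, 1% L-glutamine, 1% penicillin/streptomycin at 37 C, 5% CO2. Plated at 0.1 × 10^6 cells/mL for 24 h, then treated 24 h with compounds or 0.3% DMSO. Cells trypsinized, stained with 0.4% trypan blue, counted on a viability analyzer; IC50 from three independent experiments.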

[5] = tested on: MCF7; test: Cytotoxicity against human MCF7 cells assessed as cell viability after 24 hrs by tryptan blue staining-based cell counting; format: functional; conditions: MCF7, 24 h
How it was run: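 MCF-7 breast adenocarcinoma cells (ATCC) in DMEM with 10% heat-inactivated FBS, 1% L-glutamine, 1% penicillin/streptomycin, 37 C, 5% CO2. Cultured at 0.2 × 10^6 cells/mL for 48 h before 24 h exposure to compounds or 0.3% DMSO. Trypsinized cells stained with 0.4% trypan blue and counted on a viability analyzer; IC50 from three independent experiments.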

[6] = target: T1, 5-hydroxytryptamine receptor 1A (Homo sapiens) (UniProt P08908); test: Binding affinity to 5HT1A receptor at 20 uM by radioligand displacement assay
T1 sequence (whole entry): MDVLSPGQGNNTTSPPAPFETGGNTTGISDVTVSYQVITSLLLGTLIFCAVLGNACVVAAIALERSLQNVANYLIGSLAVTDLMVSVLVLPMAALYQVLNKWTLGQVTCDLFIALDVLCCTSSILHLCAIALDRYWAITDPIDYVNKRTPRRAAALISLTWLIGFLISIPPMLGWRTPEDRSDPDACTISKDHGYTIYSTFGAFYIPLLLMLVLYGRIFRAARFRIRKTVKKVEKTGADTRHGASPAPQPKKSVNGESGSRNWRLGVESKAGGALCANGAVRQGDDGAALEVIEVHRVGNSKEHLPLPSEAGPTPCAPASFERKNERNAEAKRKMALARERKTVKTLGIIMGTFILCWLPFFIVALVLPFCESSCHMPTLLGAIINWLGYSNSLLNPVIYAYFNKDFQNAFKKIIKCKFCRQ

[7] = target: Cannabinoid receptor 1 (Homo sapiens) (UniProt P21554); test: Binding affinity to CB1 receptor at 20 uM by radioligand displacement assay
[8] = tested on: HEK293; test: Cytotoxicity against human HEK293 cells assessed as cell viability after 24 hrs by tryptan blue staining-based cell counting; conditions: HEK293, 24 h
How it was run: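 HEK293 cells from ATCC, kept in DMEM with 10% heat-inactivated FBS, 1% L-glutamine, 1% penicillin/streptomycin, 37 C, 5% CO2. Seeded at 0.1 × 10^6 cells/mL in 24-well plates, grown 24 h, then exposed to compounds or 0.3% DMSO solvent for 24 h. Trypsinized cells stained with 0.4% trypan blue and counted by viability analyzer; IC50 from three independent experiments.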

Cannabinoid receptor 2 (Homo sapiens), sequence (P34972 whole entry): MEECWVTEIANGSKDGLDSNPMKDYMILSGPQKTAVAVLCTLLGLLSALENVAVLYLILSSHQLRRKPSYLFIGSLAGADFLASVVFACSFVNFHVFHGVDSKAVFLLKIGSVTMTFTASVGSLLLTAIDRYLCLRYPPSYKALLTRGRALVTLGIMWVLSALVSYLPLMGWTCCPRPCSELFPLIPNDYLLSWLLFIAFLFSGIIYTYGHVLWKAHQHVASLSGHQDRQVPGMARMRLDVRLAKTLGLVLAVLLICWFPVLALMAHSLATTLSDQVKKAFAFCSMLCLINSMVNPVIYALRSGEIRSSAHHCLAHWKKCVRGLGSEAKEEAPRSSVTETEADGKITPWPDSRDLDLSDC
Transient receptor potential cation channel subfamily V member 1 (Homo sapiens), sequence (Q8NER1 whole entry): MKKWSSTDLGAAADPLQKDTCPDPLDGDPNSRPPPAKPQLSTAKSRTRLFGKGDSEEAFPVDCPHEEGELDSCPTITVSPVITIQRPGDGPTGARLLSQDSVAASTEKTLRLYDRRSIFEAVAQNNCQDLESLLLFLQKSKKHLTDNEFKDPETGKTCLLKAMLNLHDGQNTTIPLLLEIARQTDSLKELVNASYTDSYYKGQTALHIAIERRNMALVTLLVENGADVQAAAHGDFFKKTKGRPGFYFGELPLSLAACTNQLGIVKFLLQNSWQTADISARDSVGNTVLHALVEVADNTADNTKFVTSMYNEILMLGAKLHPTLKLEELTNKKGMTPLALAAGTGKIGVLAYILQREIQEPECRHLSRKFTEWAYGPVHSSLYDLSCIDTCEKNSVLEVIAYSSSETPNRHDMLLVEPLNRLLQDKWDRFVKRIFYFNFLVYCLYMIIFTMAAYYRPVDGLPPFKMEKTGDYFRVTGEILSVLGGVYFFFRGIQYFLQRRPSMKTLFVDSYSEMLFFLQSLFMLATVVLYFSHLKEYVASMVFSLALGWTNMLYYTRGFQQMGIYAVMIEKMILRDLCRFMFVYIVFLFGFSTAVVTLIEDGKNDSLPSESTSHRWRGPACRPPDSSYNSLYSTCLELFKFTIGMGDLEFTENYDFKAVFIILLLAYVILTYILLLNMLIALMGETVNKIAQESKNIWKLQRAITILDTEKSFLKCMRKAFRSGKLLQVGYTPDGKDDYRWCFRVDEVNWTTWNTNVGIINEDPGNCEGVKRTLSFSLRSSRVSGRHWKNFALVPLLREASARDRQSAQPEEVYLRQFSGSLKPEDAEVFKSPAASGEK
Cannabinoid receptor 1 (Homo sapiens), sequence (P21554 whole entry): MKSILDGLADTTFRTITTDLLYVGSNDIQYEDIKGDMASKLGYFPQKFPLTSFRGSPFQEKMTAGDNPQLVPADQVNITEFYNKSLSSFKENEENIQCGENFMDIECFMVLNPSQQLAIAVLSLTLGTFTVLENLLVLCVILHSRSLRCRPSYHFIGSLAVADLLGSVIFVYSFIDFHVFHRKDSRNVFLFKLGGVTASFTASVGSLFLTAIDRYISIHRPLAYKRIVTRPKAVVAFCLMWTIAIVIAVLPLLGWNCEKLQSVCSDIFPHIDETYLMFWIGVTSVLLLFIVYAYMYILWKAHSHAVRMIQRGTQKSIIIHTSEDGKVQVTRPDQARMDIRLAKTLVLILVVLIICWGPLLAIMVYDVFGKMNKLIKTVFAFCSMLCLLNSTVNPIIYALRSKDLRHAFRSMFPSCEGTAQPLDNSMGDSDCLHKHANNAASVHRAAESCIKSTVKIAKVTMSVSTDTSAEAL

Row | Activity [1] | Activity [2] | Activity [6] | Activity [7] | Structure (SMILES) | IC50 [3] | IC50 [4] | IC50 [5] | IC50 [8]
1 | inactive | inactive | inactive | inactive | C=C(C)C(O)CCC(=C)[C@@H]1CC[C@](C)(O)[C@H]2Oc3cc(C)cc(O)c3[C@@H]12 (some centres not stated) [FERRUGINENE A] | > 20 µM | > 20 µM | > 20 µM | –
2 | Active | inactive | inactive | inactive | C=C(C/C=C/C(C)(C)O)[C@@H]1CC[C@](C)(O)[C@H]2Oc3cc(C)cc(O)c3[C@@H]12 [FERRUGINENE B] | > 20 µM | > 20 µM | > 20 µM | –

Row | Structure (SMILES) | Activity [1] | Activity [2] | Activity [6] | Activity [7] | IC50 [3] | IC50 [4] | IC50 [5] | IC50 [8]
3 | C=C(C)C(O)CCC(=C)[C@@H]1CCC(C)=C[C@H]1c1c(O)cc(C)cc1O (mixture of isomers) [FERRUGINENE C] | inactive | Active | inactive | inactive | > 13.7 µM | > 20 µM | > 20 µM | > 20 µM
